Experimental findings from ChEMBL document CHEMBL3271979, “Inhibition of solid tumors by nitrosoureas. 1. Lewis lung carcinoma” (1977) are described below.

The source made the active and inactive calls. The rule behind the calls is not given here.

A word on the ILS: it is how much longer treated animals lived than controls.

In test [1] the test system is Mus musculus. Put plainly: Antitumor activity against mouse advanced Lewis lung carcinoma allografted in BDF1 mouse assessed as complete regression of established tumor at 18 mg/kg, ip administered as single dose on 7th day post-tumor implantation. Type of test: functional, organism-based. Further details: dose 18 mg/kg. The method in brief:
(§1)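 BDF1 mice (C57Blk/6 × DBA/2) implanted sc by trocar with Lewis lung tumor fragments of about 40 mg, taken only from bacteriologically sterile donor tumors. Mice bearing tumors of about 400 mg (day 6-7) were selected. Each received a single ip dose on day 7, at or below the LD10 in normal mice. Groups were of 10 mice. Tumor weight was taken from calipers as w = ab²/2, measured at least twice weekly. Matched non-tumor mice served as toxicity controls.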

In test [2] the test system is Mus musculus. Put plainly: Antitumor activity against mouse advanced Lewis lung carcinoma allografted in BDF1 mouse assessed as complete regression of established tumor at 12 mg/kg, ip administered as single dose on 7th day post-tumor implantation. It counts as functional, organism-based. Details: dose 12 mg/kg. The method in brief:
as §1

For test [3], the system named is Mus musculus. Put plainly: Antitumor activity against mouse advanced Lewis lung carcinoma allografted in BDF1 mouse assessed as disease cure at 18 mg/kg, ip administered as single dose on 7th day post-tumor implantation measured for 80 days post-drug treatment. Type of test: functional, organism-based. Further details: dose 18 mg/kg. The method in brief:
as §1

Test [4] relates to Mus musculus. As to the kind of experiment: Antitumor activity against mouse advanced Lewis lung carcinoma allografted in BDF1 mouse assessed as disease cure at 12 mg/kg, ip administered as single dose on 7th day post-tumor implantation measured for 80 days post-drug treatment. It counts as functional, organism-based. Further details: dose 12 mg/kg. The method in brief:
as §1

Test [5] is described as follows: Antitumor activity against mouse advanced Lewis lung carcinoma allografted in BDF1 mouse assessed as increase in host life span at 18 mg/kg, ip administered as single dose on 7th day post-tumor implantation. It counts as functional. To be noted: route intraperitoneal. The method in brief:
(§2)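 BDF1 mice (C57Blk/6 × DBA/2) implanted sc by trocar with about 40 mg Lewis lung tumor fragments from bacteriologically sterile donors. Advanced-disease groups held tumors of about 400 mg by day 6-7, sized by caliper (w = ab²/2). Single ip injection on day 7, in water or saline vehicle, at or below the LD10 in normal mice. Tumors measured at least twice weekly.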

A short description of test [6]: Antitumor activity against mouse advanced Lewis lung carcinoma allografted in BDF1 mouse assessed as increase in host life span at 12 mg/kg, ip administered as single dose on 7th day post-tumor implantation. To be noted: route intraperitoneal. Type of test: functional. The method in brief: as §2
A short description of test [7]: Antitumor activity against mouse early Lewis lung carcinoma allografted in ip dosed BDF1 mouse assessed as disease cure administered as single dose on 1 or 2 days post-tumor implantation measured for 80 days post-drug treatment. It counts as functional. The method in brief: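 BDF1 mice implanted sc by trocar with ~40 mg Lewis lung fragments from sterile donor tumors. A single ip dose was given on day 1 or 2 after implant, in water or saline vehicle. Cures were scored in animals observed for at least 80 days after treatment. Drug-toxicity controls were matched non-tumor-bearing mice monitored for body weight and deaths.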

The subject of test [8] is L1210. As to the kind of experiment: Antitumor activity against mouse L1210 cells allografted in ip dosed mouse assessed as disease cure administered as single dose. It counts as functional, organism-based.
The test system of test [9] is Mus musculus. Put plainly: Antitumor activity against mouse advanced Lewis lung carcinoma allografted in ip dosed BDF1 mouse assessed as complete regression of established tumor administered as single dose on day 6 or 7 post-tumor implantation. Type of test: functional, organism-based. The method in brief:
as §1

The subject of test [10] is Mus musculus. Put plainly: Antitumor activity against mouse advanced Lewis lung carcinoma allografted in ip dosed BDF1 mouse assessed as disease cure administered as single dose on day 6 or 7 post-tumor implantation. Type of test: functional, organism-based. The method in brief:
as §1

Test [11] can be described thus: Antitumor activity against mouse advanced Lewis lung carcinoma allografted in ip dosed BDF1 mouse assessed as increase in host lifespan administered as single dose on day 6 or 7 post-tumor implantation. Type of test: functional. The method in brief: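 Advanced Lewis lung model: about 40 mg fragments implanted sc by trocar into BDF1 mice, and mice with tumors of about 400 mg (day 6-7) selected. Tumor weight from calipers, w = ab²/2. Agent given as one ip dose in distilled water or physiological saline. Nontumor-bearing mice received matching doses as toxicity controls.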

Test [12] in a line: Antitumor activity against mouse early Lewis lung carcinoma allografted in BDF1 mouse assessed as increase in host life span at 20 mg/kg, ip administered as single dose on 1 or 2 days post-tumor implantation. As to conditions: route intraperitoneal. It counts as functional. The method in brief:
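BDF1 mice (C57Blk/6 × DBA/2) implanted sc by trocar with ~40 mg Lewis lung tumor fragments from bacteriologically sterile donor tumors. Single ip dose on day 1 or 2, as a solution or suspension in water (CMC or gum acacia) or saline (HPC or Tween 80). Read-out is […]. Same-dose toxicity controls were run in nontumor-bearing mice.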

Test [13] can be described thus: Antitumor activity against mouse early Lewis lung carcinoma allografted in BDF1 mouse assessed as increase in host life span at 13 mg/kg, ip administered as single dose on 1 or 2 days post-tumor implantation. It counts as functional. As to conditions: route intraperitoneal. The method in brief:
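Early disease: BDF1 mice carrying sc trocar implants of about 40 mg Lewis lung fragments. One ip dose given on day 1 or 2 after implant, in distilled water or saline, at ≤0.5 ml. Endpoints were % increase in life-span of dying animals and delay in days for the primary tumor to reach 1 g. Untreated controls served as reference.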

Test [14] relates to Mus musculus. Put plainly: Antitumor activity against mouse advanced Lewis lung carcinoma allografted in BDF1 mouse assessed as disease cure at 30 mg/kg, ip administered as single dose on 7th day post-tumor implantation measured for 80 days post-drug treatment. It counts as functional, organism-based. Details: dose 30 mg/kg. The method in brief:
as §1

The test system of test [15] is Mus musculus. As to the kind of experiment: Antitumor activity against mouse advanced Lewis lung carcinoma allografted in BDF1 mouse assessed as disease cure at 20 mg/kg, ip administered as single dose on 7th day post-tumor implantation measured for 80 days post-drug treatment. Details: dose 20 mg/kg. It counts as functional, organism-based. The method in brief:
as §1

The nature of test [16]: Antitumor activity against mouse advanced Lewis lung carcinoma allografted in BDF1 mouse assessed as increase in host life span at 30 mg/kg, ip administered as single dose on 7th day post-tumor implantation. Type of test: functional. To be noted: route intraperitoneal. The method in brief:
as §2

Test [17] can be described thus: Antitumor activity against mouse advanced Lewis lung carcinoma allografted in BDF1 mouse assessed as increase in host life span at 20 mg/kg, ip administered as single dose on 7th day post-tumor implantation. To be noted: route intraperitoneal. It counts as functional. The method in brief: as §2
Test [18] can be described thus: Antitumor activity against mouse early Lewis lung carcinoma allografted in BDF1 mouse assessed as time delay in tumor growth at 13 mg/kg, ip administered as single dose on 1 or 2 days post-tumor implantation. It counts as functional. To be noted: route intraperitoneal. The method in brief: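 Sc trocar implants of about 40 mg Lewis lung fragments in BDF1 mice. A single ip injection was given on day 1 or 2, in water or physiological saline, at ≤0.5 ml. Tumor size came from caliper length and width as w = ab²/2, measured at least twice weekly. Growth delay is the extra days taken to reach 1 g, compared with untreated controls.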

Test [19] in a line: Ratio of ED50 for antitumor activity against mouse L1210 cells allografted in ip dosed mouse to LD10 for mouse.

For the compound `CC(=O)OC[C@H]1CC[C@H](NC(=O)N(CCCl)N=O)CC1`, the inhibition entry in test [1], in test [2] and in [9] was “inactive” each time. Also, the result in test [3], in test [4], in test [8] and in test [10] was inactive. For the same compound, in [5], the ILS at 18 mg/kg was found to be 65%. Further, in test [6], the ILS at 12 mg/kg turned out to be 26%. In addition, in test [7], the Activity is on record as 10%. For the same compound, the increase in life span (ILS) in test [11] was over 25%.
With `O=NN(CCCl)C(=O)N[C@H]1CC[C@@H](C(=O)O)CC1`, the increase in life span (ILS) at 20 mg/kg in [12] was found to be 0%; in test [17], 90%. Also, the ILS at 13 mg/kg in [13] was found to be 35%. Besides, the outcome in test [14], in test [15] and in test [10] was inactive. In addition, the increase in life span (ILS) at 30 mg/kg in [16] worked out at 79%. The Time in test [18] is 23 days. Also, the Activity in test [7] is reported as over 50%. Besides, the Ratio in [19] came out at 0.6. For the same compound, the inhibition result in test [9] was “Active”.
